# Reference: ChEMBL document CHEMBL4814057, “4-4-(Anilinomethyl)-3-[4-(trifluoromethyl)phenyl]-1H-pyrazol-1-ylbenzoic acid derivatives as potent anti-gram-positive bacterial agents” (Eur J Med Chem, 2021)
# Activity calls are given as the source filed them. The rule behind the calls is not given here.
# System: Staphylococcus aureus
# Assay: Antibacterial activity against methicillin resistant Staphylococcus aureus ATCC 700699 persisters assessed as reduction in viability at 16 times MIC by colony counting method
# Assay type: functional, organism-based
# Outline: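 Stationary-phase S. aureus from overnight CAMHB culture (35 °C, 200 rpm), washed thrice in PBS, diluted to ~5 × 10^8 CFU/ml. Incubated with antibiotic at 35 °C, 200 rpm. Aliquots taken at set times, washed, serially diluted in PBS, drop-plated (6 × 6) on TSA with 5% sheep blood. Colonies counted after 18–20 h at 35 °C. Triplicates.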
structure (smiles),measurement,value
O=C(O)c1ccc(-n2cc(CNc3cc(F)cc(C(F)(F)F)c3)c(-c3ccc(C(F)(F)F)cc3)n2)cc1,Activity,Active
